Here are results for six molecules from publication PMC9416874 (Carbohydrate research, 2014).

Numbering of substitutions follows the chain as printed. In names and notes the source's numbering stands.

The target of one series is T1, Psp2,6ST(15–501)-His6 (Photobacterium sp. JT-ISH-224, UniProt A8QYL1, A366G).
T1 sequence (A8QYL1 15-501 A366G): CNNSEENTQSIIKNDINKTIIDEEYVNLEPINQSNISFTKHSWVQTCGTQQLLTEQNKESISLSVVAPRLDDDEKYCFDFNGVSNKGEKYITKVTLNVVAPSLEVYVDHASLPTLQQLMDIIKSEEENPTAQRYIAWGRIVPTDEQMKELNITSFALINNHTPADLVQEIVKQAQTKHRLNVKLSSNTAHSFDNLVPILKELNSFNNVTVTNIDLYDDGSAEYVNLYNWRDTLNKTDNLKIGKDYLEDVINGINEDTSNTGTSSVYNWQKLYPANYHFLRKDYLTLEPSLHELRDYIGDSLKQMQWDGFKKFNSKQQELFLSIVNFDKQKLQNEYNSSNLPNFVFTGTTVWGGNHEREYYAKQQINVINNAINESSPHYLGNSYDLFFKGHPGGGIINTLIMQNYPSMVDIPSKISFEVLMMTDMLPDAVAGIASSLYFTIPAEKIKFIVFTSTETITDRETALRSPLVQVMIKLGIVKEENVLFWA
Briefly: sialyltransfer, HPLC with fluorescence detection, Michaelis-Menten fit. In kind it is biochemical. Particulars: 20 °C, labelled compound.

The target of another series is T2, His6-Pd2,6ST(16–497) (Photobacterium damselae, UniProt O66375).
T2 sequence (O66375 16-497): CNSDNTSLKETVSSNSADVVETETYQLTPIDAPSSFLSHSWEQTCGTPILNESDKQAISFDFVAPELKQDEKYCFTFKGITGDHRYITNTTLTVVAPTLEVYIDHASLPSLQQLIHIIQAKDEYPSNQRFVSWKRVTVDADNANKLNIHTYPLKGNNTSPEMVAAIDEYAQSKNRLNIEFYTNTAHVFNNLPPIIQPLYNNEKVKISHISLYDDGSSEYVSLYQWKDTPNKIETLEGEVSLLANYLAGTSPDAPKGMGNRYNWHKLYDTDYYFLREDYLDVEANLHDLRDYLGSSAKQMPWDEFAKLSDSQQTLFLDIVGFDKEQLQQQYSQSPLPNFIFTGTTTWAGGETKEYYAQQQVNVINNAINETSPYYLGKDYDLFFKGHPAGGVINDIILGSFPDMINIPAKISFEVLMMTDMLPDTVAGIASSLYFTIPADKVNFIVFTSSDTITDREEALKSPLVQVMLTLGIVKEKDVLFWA
Kind of series: donor hydrolysis, capillary electrophoresis, Michaelis-Menten fit. In kind it is biochemical. The note with it: donor hydrolysis (water as acceptor); pH 8.0; 37 °C. The essentials:
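Recombinant enzyme (6 μM) was incubated with CMP-Neu5Ac (10, 20, 40, 60, 80 and 100 mM) in 200 mM Tris-HCl pH 8.0 for 20 min, with no acceptor, in duplicate. Reactions were stopped with ethanol and centrifuged. Supernatants were run by capillary electrophoresis in 25 mM sodium tetraborate pH 9.4, with PDA detection at 200 and 254 nm. Kinetic parameters came from a Michaelis-Menten fit of the duplicate means.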

Substrate in series [1]: CC(=O)N[C@H]1[C@H]([C@H](O)[C@H](O)CO)O[C@](OP(=O)(O)OC[C@H]2O[C@@H](n3ccc(N)nc3=O)[C@H](O)[C@@H]2O)(C(=O)O)C[C@@H]1O
Briefly: donor hydrolysis, capillary electrophoresis, Michaelis-Menten fit. In kind it is biochemical, Photobacterium sp. JT-ISH-224. Particulars: donor hydrolysis (water as acceptor), pH 8.0, 20 °C.

Substrate in series [2]: CC(=O)N[C@H]1[C@H]([C@H](O)[C@H](O)CO)O[C@](OP(=O)(O)OC[C@H]2O[C@@H](n3ccc(N)nc3=O)[C@H](O)[C@@H]2O)(C(=O)O)C[C@@H]1O
Kind of series: sialyltransfer, HPLC with fluorescence detection, Michaelis-Menten fit. In kind it is biochemical, Photobacterium sp. JT-ISH-224. The note with it: LacβMU 1.0 mM as acceptor, pH 8.0, 20 °C.

Substrate in series [3]: Cc1cc(=O)oc2cc(O[C@@H]3O[C@H](CO)[C@@H](O[C@@H]4O[C@H](CO)[C@H](O)[C@H](O)[C@H]4O)[C@H](O)[C@H]3O)ccc12
The series is described as above. In kind it is biochemical, Photobacterium sp. JT-ISH-224. The note with it: CMP-Neu5Ac 1.0 mM, pH 8.0, 20 °C.

For the molecule `CC(=O)N[C@H]1[C@@H](O[C@H](C)[C@H](N)C(=O)O)O[C@H](CO)[C@H](O)[C@@H]1O` [GalNAcαThr], the Km on Psp2,6ST(15–501)-His6 (CMP-Neu5Ac 4.0 mM, pH 8.0) is 7.2 ± 3 mM.
Turning to `CC(=O)N[C@H]1[C@@H](OC[C@H](N)C(=O)O)O[C@H](CO)[C@H](O)[C@@H]1O` [GalNAcαSer], the Km at Psp2,6ST(15–501)-His6 (CMP-Neu5Ac 2.0 mM, pH 8.0) is 1.7 ± 0.7 mM.
Turning to GalNAcα2AA, on Psp2,6ST(15–501)-His6 (CMP-Neu5Ac 4.0 mM, pH 5.0), the Km was 5.5 ± 1 mM.
On to `CC(=O)N[C@H]1[C@H]([C@H](O)[C@H](O)CO)O[C@](OP(=O)(O)OC[C@H]2O[C@@H](n3ccc(N)nc3=O)[C@H](O)[C@@H]2O)(C(=O)O)C[C@@H]1O` [CMP-Neu5Ac], for which, on His6-Pd2,6ST(16–497), the “Km (mM)” value is listed as “(1.8±0.4)×10 mM”.

B1: Psp2,6ST(15–501)-His6 (Photobacterium sp. JT-ISH-224) (protein)
chain: T1 sequence (A8QYL1 15-501 A366G) with G352A
For the molecule B1, in series [1], the kcat was found to be 4.83 ± 0.5 s⁻¹ and the kcat/Km was 283 M⁻¹ s⁻¹.

B2: Psp2,6ST(15–501)-His6 (Photobacterium sp. JT-ISH-224; A366G) (protein)
chain: T1 sequence (A8QYL1 15-501 A366G)
On to B2, for which, in series [2], the Michaelis constant (Km) result is “(6.3±0.5)×10^−1 mM”, the kcat came to 2.17 ± 0.167 s⁻¹ and the kcat/Km was 3500 M⁻¹ s⁻¹. Further, in series [3], the Km result is “(4.1±0.4)×10^−1 mM”, the kcat was 1.67 ± 0.167 s⁻¹ and the kcat/Km was determined as 4000 M⁻¹ s⁻¹.
